Source: ChEMBL document CHEMBL1139481, “Synthesis and biological activity of anticancer ether lipids that are specifically released by phospholipase A2 in tumor tissue” (J Med Chem, 2005)

Experiments:
Type in all cases: functional, cell-based
[1] = system: MDA-MB-435; experiment: Cytotoxicity against human MDA-MB-435 cells after 3 days in serum free conditions by MTT assay; settings: MDA-MB-435, 72 h
Procedure, shortened: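 MDA-MB-435 cells grown in Dulbecco's modified Eagle medium with 10% FCS and 2 mM L-glutamine, then plated at 1 × 10^4/well 24 h before treatment. Lipids in PBS with 5-30% ethanol were added, and cells were incubated 3 days without serum to match the Akt study conditions. MTT read-out was expressed as percentage reduction in incorporated MTT, run in triplicate.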

[2] = system: MDA-MB-435; experiment: Inhibition of Akt phosphorylation in MDA-MB-435 cells after 2 hrs; settings: Homo sapiens, MDA-MB-435, 2 h
Procedure, shortened: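 MDA-MB-435 cells at 70% confluency, serum-starved 18 h, then given compound for 2 h and stimulated with insulin 10 µg/mL for 30 min. Lysates taken in Laemmli buffer after an ice-cold PBS wash. Western blot probed for Ser473 phospho-Akt, with total Akt as loading control. Controls: no insulin, and wortmannin 2 µM for 2 h before insulin.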

[3] = system: Caco-2; experiment: Cytotoxicity against human Caco-2 cells after 72 hrs by MTT assay; settings: Caco-2, 72 h
Procedure, shortened: (§1)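 Cells (Caco-2 in Dulbecco's modified Eagle medium; HT-29 in McCoy's 5A; both with 10% FCS and 2 mM L-glutamine; KATO III in RPMI 1640 with 10% heat-inactivated FCS, 2 mM L-glutamine, 1 mM pyruvate, 5% CO2, 37 °C) plated at 1 × 10^4/well 24 h before adding AELs in PBS with 5-30% ethanol. After 72 h, MTT read-out. IC50 is 50% reduction in cell number; mean ± SD, n = 3-9.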

[4] = Cytotoxicity against human KATO3 cells after 72 hrs by MTT assay; settings: KATO3, 72 h; procedure, shortened: as §1
[5] = system: HT-29; experiment: Cytotoxicity against human HT29 cells after 72 hrs by MTT assay; settings: HT-29, 72 h; procedure, shortened: as §1

CCCCCCCCCCCCCCCCOP(=O)([O-])OCC[N+](C)(C)C [MILTEFOSINE]
IC50 [1]: 23 µM | IC50 [2]: 5 µM

CCCCCCCCCCCCCCCCOC[C@@H](O)COP(=O)(O)OC[C@@H](O)CO
IC50 [1]: 47 µM | IC50 [2]: 24 µM | IC50 [3]: 75 µM | IC50 [4]: 49 µM | IC50 [5]: 20 µM

CCCCCCCCCCCCCCCCCCOCC(COP(=O)([O-])OCC[N+](C)(C)C)OC (configuration not stated) [EDELFOSINE]
IC50 [1]: 12 µM | IC50 [2]: 3 µM

CCCCCCCCCCCCCCCCOC[C@@H](O)COP(=O)(O)OC[C@H](O)CO
IC50 [1]: 73 µM | IC50 [2]: 24 µM | IC50 [5]: 105 µM
